ChEMBL document CHEMBL3124863, “Structural modifications of neuroprotective anti-Parkinsonian (-)-N6-(2-(4-(biphenyl-4-yl)piperazin-1-yl)-ethyl)-N6-propyl-4,5,6,7-tetrahydrobenzo[d]thiazole-2,6-diamine (D-264): an effort toward the improvement of in vivo efficacy of the parent molecule” (J Med Chem, 2014)
The source made the active and inactive calls. No cut-off for these calls is given here.

What was measured:
[1] = tested on: Rattus norvegicus; experiment: Antiparkinsonian activity in 6-OHDA-lesioned Sprague-Dawley rat assessed as stimulation of rotational activity at 10 umol/kg measured up to 12 hrs; assay type: functional, organism-based
Summary of the method: (§1)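 Male Sprague–Dawley rats (290–320 g) with a left medial forebrain bundle 6-OHDA lesion, confirmed by apomorphine challenge. Drug given i.p. in water/saline; vehicle controls. Contralateral (clockwise) rotations counted in a rotometry harness chamber in 30-min bins over up to 12 h. Doses 5 or 10 μmol/kg. Mean ± SEM of 3–4 rats; ANOVA with Dunnett's test.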

[2] = tested on: Rattus norvegicus; experiment: Antiparkinsonian activity in Sprague-Dawley rat assessed as reversal of reserpine-induced akinesia at 5 umol/kg, sc administered in deionized water measured up to 400 mins; assay type: functional, organism-based
Summary of the method: (§2)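 Male Sprague–Dawley rats (220–225 g) given reserpine 5 mg/kg s.c. 18 h before test drug. After 1 h acclimatization, drug given at 5 μmol/kg (i.p., or s.c. for ropinirole). Horizontal activity counted by infrared beam breaks for 6 h in 30-min intervals, compared with reserpine controls. n = 4; ANOVA with Dunnett's test.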

[3] = tested on: Radical scavenging activity; experiment: Antioxidant activity assessed as inhibition of DPPH free radical scavenging activity; assay type: functional
Summary of the method: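 Compounds in methanol (20–250 μM solutions) mixed 1:1 with 200 μM methanolic DPPH. Shaken 25 min at 30 °C, absorbance read at 517 nm. Methanol-only wells used for background; ascorbic acid as standard. % scavenging = (control A − sample A)/control A × 100.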

[4] = tested on: MN9D; experiment: Neuroprotective activity in mouse MN9D cells assessed as protection against MPP+-induced toxicity pretreated for 1 hr followed by MPP+-challenge measured after 24 hrs by MTT assay; assay type: functional, cell-based
Summary of the method: (§3)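 MN9D mouse dopaminergic hybridoma cells seeded at 1 × 10^4 per well on poly-L-lysine and equilibrated 40 h. Pretreated 1 h with compound (0.001–20 μM), then cotreated with 100 μM MPP+ for 24 h at 37 °C. Viability by MTT (0.5 mg/mL final, 3 h), formazan in DMSO/methanol, A570–A690. Means ± SD of three experiments in 4–6 replicates; ANOVA with Tukey's test.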

[5] = tested on: Rattus norvegicus; experiment: Antiparkinsonian activity in 6-OHDA-lesioned Sprague-Dawley rat assessed as stimulation of rotational activity at 2.5 umol/kg measured for 5 hrs in presence of haloperidol; assay type: functional, organism-based
[6] = tested on: Rattus norvegicus; experiment: Antiparkinsonian activity in Sprague-Dawley rat assessed as reversal of reserpine-induced akinesia at 5 umol/kg, ip administered in 10% beta-hydroxy cyclodextrin solution measured up to 400 mins; assay type: functional, organism-based; summary of the method: as §2
[7] = tested on: Rattus norvegicus; experiment: Antiparkinsonian activity in Sprague-Dawley rat assessed as reversal of reserpine-induced akinesia at 5 umol/kg, ip administered in deionized water measured up to 400 mins; assay type: functional, organism-based; summary of the method: as §2
[8] = species: Rattus norvegicus; experiment: Selectivity ratio of Ki for rat dopamine D2L receptor to Ki for rat dopamine D3 receptor
Summary of the method: (§4)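 Inhibition of [3H]spiroperidol (16.2 Ci/mmol) binding to rat D2 or D3 receptors expressed in HEK-293 cells. Buffer contains 0.9% NaCl; "high [radioligand]" protocol. IC50 converted to Ki by Cheng–Prusoff. Means ± SEM of 3–6 experiments, each in triplicate.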

[9] = molecular target: D(2) dopamine receptor (Rattus norvegicus, UniProt P61169); experiment: Displacement of [3H]spiroperidol from rat dopamine D2L receptor expressed in HEK293 cells; assay type: cell-based; summary of the method: as §4
Chain of D(2) dopamine receptor (Rattus norvegicus, UniProt P61169) (P61169 whole entry): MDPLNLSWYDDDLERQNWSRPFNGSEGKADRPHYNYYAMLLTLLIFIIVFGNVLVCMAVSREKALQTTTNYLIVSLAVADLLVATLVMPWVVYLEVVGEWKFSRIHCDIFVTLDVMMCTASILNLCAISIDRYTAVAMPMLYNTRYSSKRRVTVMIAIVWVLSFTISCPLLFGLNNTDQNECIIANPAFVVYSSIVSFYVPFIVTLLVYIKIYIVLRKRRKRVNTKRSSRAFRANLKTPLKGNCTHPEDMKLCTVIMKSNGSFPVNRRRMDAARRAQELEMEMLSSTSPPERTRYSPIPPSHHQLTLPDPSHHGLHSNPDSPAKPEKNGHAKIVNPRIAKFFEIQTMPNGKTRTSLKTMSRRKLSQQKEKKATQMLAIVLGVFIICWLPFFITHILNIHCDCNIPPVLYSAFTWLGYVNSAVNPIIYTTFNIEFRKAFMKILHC

[10] = molecular target: D(3) dopamine receptor (Rattus norvegicus, UniProt P19020); experiment: Displacement of [3H]spiroperidol from rat dopamine D3 receptor expressed in HEK293 cells; assay type: cell-based; summary of the method: as §4
Chain of D(3) dopamine receptor (Rattus norvegicus, UniProt P19020) (P19020 whole entry): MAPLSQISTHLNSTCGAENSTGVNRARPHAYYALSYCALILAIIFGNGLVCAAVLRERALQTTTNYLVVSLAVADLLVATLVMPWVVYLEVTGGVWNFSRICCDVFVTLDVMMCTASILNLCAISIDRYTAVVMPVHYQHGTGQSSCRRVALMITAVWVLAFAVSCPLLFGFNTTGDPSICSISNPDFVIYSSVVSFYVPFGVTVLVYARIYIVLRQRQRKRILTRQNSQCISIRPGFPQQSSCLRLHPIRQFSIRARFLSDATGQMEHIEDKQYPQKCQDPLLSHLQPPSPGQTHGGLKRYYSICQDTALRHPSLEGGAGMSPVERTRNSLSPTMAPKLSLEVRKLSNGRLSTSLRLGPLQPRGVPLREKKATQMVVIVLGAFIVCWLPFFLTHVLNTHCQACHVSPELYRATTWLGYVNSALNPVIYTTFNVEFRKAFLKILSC

[11] = tested on: MN9D; experiment: Neuroprotective activity in mouse MN9D cells assessed as protection against MPP+-induced toxicity at 0.001 to 20 uM pretreated for 1 hr followed by MPP+-challenge measured after 24 hrs by MTT assay; assay type: functional, cell-based; summary of the method: as §3
[12] = tested on: Rattus norvegicus; experiment: Antiparkinsonian activity in 6-OHDA-lesioned Sprague-Dawley rat assessed as stimulation of rotational activity measured as time required to reach peak effect at 6.56 mg/kg, ip; assay type: functional; conditions: route intraperitoneal; summary of the method: as §1
[13] = tested on: Rattus norvegicus; experiment: Antiparkinsonian activity in 6-OHDA-lesioned Sprague-Dawley rat assessed as stimulation of rotational activity at 3.28 mg/kg, ip measured for 7 hrs; assay type: functional, organism-based; parameters: dose 3.28 mg/kg; summary of the method: as §1
[14] = tested on: Rattus norvegicus; experiment: Antiparkinsonian activity in 6-OHDA-lesioned Sprague-Dawley rat assessed as stimulation of rotational activity at 6.56 mg/kg, ip measured for 10 hrs; assay type: functional, organism-based; parameters: dose 6.56 mg/kg; summary of the method: as §1
[15] = tested on: Rattus norvegicus; experiment: Antiparkinsonian activity in 6-OHDA-lesioned ip dosed Sprague-Dawley rat assessed as stimulation of rotational activity measured up to 12 hrs; assay type: functional, organism-based; summary of the method: as §1
[16] = species: Homo sapiens; experiment: Selectivity ratio of EC50 for human dopamine D2 receptor to EC50 for human dopamine D3 receptor
[17] = molecular target: D(3) dopamine receptor (Homo sapiens, UniProt P35462); experiment: Agonist activity at human dopamine D3 receptor expressed in CHO cells assessed as stimulation of [35S]GTPgammaS binding; assay type: functional, cell-based
Chain of D(3) dopamine receptor (Homo sapiens, UniProt P35462) (P35462 whole entry): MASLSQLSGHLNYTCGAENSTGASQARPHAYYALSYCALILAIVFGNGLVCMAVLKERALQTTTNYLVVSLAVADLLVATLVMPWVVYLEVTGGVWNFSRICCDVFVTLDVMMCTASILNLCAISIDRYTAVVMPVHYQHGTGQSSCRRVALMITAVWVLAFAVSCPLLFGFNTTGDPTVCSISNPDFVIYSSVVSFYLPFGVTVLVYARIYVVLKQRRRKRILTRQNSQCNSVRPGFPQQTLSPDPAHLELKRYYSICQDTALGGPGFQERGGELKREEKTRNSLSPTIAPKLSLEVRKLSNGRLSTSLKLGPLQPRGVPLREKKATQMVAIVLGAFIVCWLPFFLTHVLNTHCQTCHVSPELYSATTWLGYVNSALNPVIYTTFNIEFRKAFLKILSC

[18] = molecular target: T1, D(2) dopamine receptor (Homo sapiens, UniProt P14416); experiment: Agonist activity at human dopamine D2 receptor expressed in CHO cells assessed as stimulation of [35S]GTPgammaS binding
T1 sequence (P14416 whole entry): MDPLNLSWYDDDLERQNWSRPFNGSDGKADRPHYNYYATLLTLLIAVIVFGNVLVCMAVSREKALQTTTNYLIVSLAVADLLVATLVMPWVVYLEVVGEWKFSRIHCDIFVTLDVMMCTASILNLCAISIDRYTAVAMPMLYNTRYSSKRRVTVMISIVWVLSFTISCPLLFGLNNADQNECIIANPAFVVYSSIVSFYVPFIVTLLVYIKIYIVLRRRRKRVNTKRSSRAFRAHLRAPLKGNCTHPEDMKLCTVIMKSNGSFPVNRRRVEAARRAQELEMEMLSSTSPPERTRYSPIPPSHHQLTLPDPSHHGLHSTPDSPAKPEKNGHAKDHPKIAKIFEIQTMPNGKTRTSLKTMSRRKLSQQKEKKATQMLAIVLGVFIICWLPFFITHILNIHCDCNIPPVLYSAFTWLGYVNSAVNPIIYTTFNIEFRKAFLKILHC

[19] = molecular target: T1, D(2) dopamine receptor; experiment: Agonist activity at human dopamine D2 receptor expressed in CHO cells assessed as stimulation of [35S]GTPgammaS binding relative to dopamine

Structure (SMILES) | inhibition [3] | Ratio Ki [8] | Ki [9] | Ki [10] | further results
CCCN(CCC)CCc1cccc2c1CC(=O)N2 | Dose-dependent effect |  |  |  | Activity [1]: Active; Activity [2]: Active
CCCN(CCN1CCN(c2ccc(-c3ccccc3)cc2)CC1)[C@H]1CCc2nc(N)sc2C1 | Dose-dependent effect |  |  |  | Activity [4]: Dose-dependent effect; Activity [5]: inactive; Activity [6]: Active; Activity [7]: inactive
CCCN(CCN1CCN(c2ccc(-c3cccc(O)c3)cc2)CC1)[C@@H]1CCc2nc(N)sc2C1 |  | 76 | 1510 nM | 19.7 nM | 
CCCN(CCN1CCN(c2ccc(-c3cccc(OC)c3)cc2)CC1)[C@H]1CCc2nc(N)sc2C1 | Dose-dependent effect | 147 | 343 nM | 2.33 nM | Activity [11]: inactive; Time [12]: 7.5 h; Activity [13]: Active; Activity [14]: Active; Activity [15]: Dose-dependent effect; Activity [7]: Active; Ratio EC50 [16]: 10.8; EC50 [17]: 3.42 nM; EC50 [18]: 36.8 nM; Emax [19]: 105%
CCCN(CCN1CCN(c2ccc(-c3ccccc3)cc2)CC1)C1CCc2nc(N)ncc2C1 (racemic) |  | 201 | 735 nM | 3.65 nM | 
CCCN(CCN1CCN(c2ccc(-c3ccccc3)cc2O)CC1)C1CCc2nc(N)sc2C1 (racemic) |  | 30 | 70.6 nM | 2.35 nM | 
CCCN(CCN1CCN(c2ccc(-c3cccc(O)c3)cc2)CC1)C1CCc2nc(N)ncc2C1 (racemic) |  | 196 | 13100 nM | 67 nM | 
CCCN(CCN1CCN(c2ccc(-c3ccc(O)cc3)cc2)CC1)C1CCc2nc(N)sc2C1 (racemic) |  | 196 | 230 nM | 1.17 nM | 
CCCN(CCN1CCN(c2ccc(-c3ccccc3O)cc2)CC1)C1CCc2nc(N)sc2C1 (racemic) |  | 115 | 208 nM | 1.8 nM | 
